Reference: ChEMBL document CHEMBL4689842, “EUbOPEN Chemogenomics Library wave 1” (2021)

System: Fibroblast
Assay: Multiplex assay against human fibroblast
Format: toxicity, cell-based
Summary of the method: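 Live cells were stained at seeding with Hoechst33342, BioTracker Green Microtubule Cytoskeleton Dye, MitoTracker Red and Annexin V Alexa Fluor 680. Following compound addition, they were imaged on a CQ1 microscope at 37°C and 5% CO2 and gated by CellPathfinder machine learning into Hoechst high-intensity objects or normal cells, with normal cells split into healthy, pyknosed or fragmented nuclei and pyknosed cells into mitotic or apoptotic. Tubulin, mitochondrial-mass and membrane-permeability phenotypes are per cents of healthy-nucleus cells.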

[1] = 12 h, 1 µM, compound concentration 1 uM, replicate 1
[2] = 12 h, 1 µM, compound concentration 1 uM, replicate 2
[3] = 12 h, 10 µM, compound concentration 10 uM, replicate 1
[4] = 12 h, 10 µM, compound concentration 10 uM, replicate 2
[5] = 24 h, 1 µM, compound concentration 1 uM, replicate 1
[6] = 24 h, 1 µM, compound concentration 1 uM, replicate 2
[7] = 24 h, 10 µM, compound concentration 10 uM, replicate 1

## Cc1c(P(=S)(c2ccccc2)c2ccccc2)n2ccccc2[n+]1C/C=C/c1ccccc1.[Br-]
[1]
  Population Apoptotic (%): 63%
  Population Fragmented Nuclei (%): 26%
  Population Healthy Nuclei (%): 43%
  Population Hoechst High Intensity Objects (%): 7%
  Population Membrane Permeable-Phenotype (%): 7%
  Population Mitochondria Different-Phenotype (%): 28%
  Population Mitotic Cells (%): 36%
  Population Normal (%): 92%
  Population Pyknosed Nuclei (%): 30%
  Population Tubulin-Different-Phenotype (%): 60%
  Total Cell Count: 177
[2]
  Population Apoptotic (%): 75%
  Population Fragmented Nuclei (%): 50%
  Population Healthy Nuclei (%): 45%
  Population Hoechst High Intensity Objects (%): 22%
  Population Membrane Permeable-Phenotype (%): 10%
  Population Mitochondria Different-Phenotype (%): 50%
  Population Mitotic Cells (%): 25%
  Population Normal (%): 77%
  Population Pyknosed Nuclei (%): 4%
  Population Tubulin-Different-Phenotype (%): 31%
  Total Cell Count: 93
[3]
  Population Apoptotic (%): 73%
  Population Fragmented Nuclei (%): 23%
  Population Healthy Nuclei (%): 14%
  Population Hoechst High Intensity Objects (%): 14%
  Population Membrane Permeable-Phenotype (%): 5%
  Population Mitochondria Different-Phenotype (%): 64%
  Population Mitotic Cells (%): 26%
  Population Normal (%): 85%
  Population Pyknosed Nuclei (%): 62%
  Population Tubulin-Different-Phenotype (%): 88%
  Total Cell Count: 137
[4]
  Population Apoptotic (%): 94%
  Population Fragmented Nuclei (%): 21%
  Population Healthy Nuclei (%): 10%
  Population Hoechst High Intensity Objects (%): 8%
  Population Membrane Permeable-Phenotype (%): 83%
  Population Mitochondria Different-Phenotype (%): 83%
  Population Mitotic Cells (%): 5%
  Population Normal (%): 91%
  Population Pyknosed Nuclei (%): 68%
  Population Tubulin-Different-Phenotype (%): 83%
  Total Cell Count: 108
[5]
  Population Apoptotic (%): 70%
  Population Fragmented Nuclei (%): 22%
  Population Healthy Nuclei (%): 58%
  Population Hoechst High Intensity Objects (%): 9%
  Population Membrane Permeable-Phenotype (%): 5%
  Population Mitochondria Different-Phenotype (%): 40%
  Population Mitotic Cells (%): 29%
  Population Normal (%): 90%
  Population Pyknosed Nuclei (%): 19%
  Population Tubulin-Different-Phenotype (%): 59%
  Total Cell Count: 181
[6]
  Population Apoptotic (%): 75%
  Population Fragmented Nuclei (%): 55%
  Population Healthy Nuclei (%): 40%
  Population Hoechst High Intensity Objects (%): 33%
  Population Membrane Permeable-Phenotype (%): 9%
  Population Mitochondria Different-Phenotype (%): 31%
  Population Mitotic Cells (%): 25%
  Population Normal (%): 66%
  Population Pyknosed Nuclei (%): 3%
  Population Tubulin-Different-Phenotype (%): 15%
  Total Cell Count: 124
[7]
  Population Apoptotic (%): 85%
  Population Fragmented Nuclei (%): 17%
  Population Healthy Nuclei (%): 10%
  Population Hoechst High Intensity Objects (%): 18%
  Population Membrane Permeable-Phenotype (%): 8%
  Population Mitochondria Different-Phenotype (%): 83%
